14 molecules from PubChem BioAssay can be followed below.

The source made the active and inactive calls.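 Rule for the calls, unless noted: active = fluorescence slope after compound addition differing from the mean of all tested samples at 99.7% confidence, mostly higher but some lower; inactive = the rest.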

Assay [1] can be described thus: inhibitors of TNFa-induced NFkB p65 translocation, primary screen, imaging, HUVEC, MLSMR starter and 10KST1 sets (AID 438;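 active = inhibition above 20% together with a positive visual image hit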;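 note: compound added about 3h40 before a 20 min TNFalpha stimulation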;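 for inhibition: signal is the nuclear over cytoplasmic p65 intensity ratio per well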). To be noted: HUVEC TNFa-induced p65 nuclear translocation; cell count: measured here: nuclei count (cytotoxicity indicator), at 2.08 µM; inhibition: at 2 µM, stronger effect = higher value, 0% TNFa-plus-vehicle, 100% no-TNFa wells.
Assay [2] in a line: inhibitors of mutant huntingtin aggregation, primary screen, imaging, exon1htt(103Q)mCFP cells, high-content imaging (AID 483;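 active = visual image review flags a hit and inhibition of aggregation exceeds 20%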;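 note: compound exposure lasted 3 days before fixation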;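 for nuclei count: percent of the per-plate median nuclei count of sample wells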). To be noted: exon1htt(103Q)mCFP cell line, aggregate imaging, at 2 µM; inhibition of aggregation: stronger effect = higher value; nuclei count: measured here: cell count, toxicity.
A short description of assay [3]: inhibitors of E-selectin induction by TNFa, primary screen, imaging, HUVEC, immunofluorescence, MLSMR starter and 10KST1 sets (AID 487;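 active = visually confirmed hit in the image check and inhibition above 20%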;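 for inhibition: signal is fraction of cell area covered by stained E-selectin grains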;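 for nuclei count: 100% = median nuclei count of all wells on the same plate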). To be noted: HUVEC TNFalpha-induced E-selectin immunofluorescence imaging, at 2 µM; inhibition: stronger effect = higher value; nuclei count: measured here: cell number, toxicity.
For assay [4], the target named is Voltage-gated potassium channel subunit beta-2 (Rattus norvegicus) (UniProt P62483). As to the kind of experiment: KvBeta enzyme negative modulators, primary screen, biochemical, NADPH fluorescence (AID 622;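 active = fluorescence slope higher than the sample average by over 3 SD, cut at about -0.22 in these data, passing the limit was not always enough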;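 note: slope of raw intensity against log time taken from 70 to 1610 s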). To be noted: recombinant KvBeta, 4-cyanobenzaldehyde reduction, at 10 µM, stronger effect = higher value.
For assay [5] the target is unchanged. As to the kind of experiment: KvBeta positive modulators, primary screen, biochemical, NADPH fluorescence (AID 623;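 active = NADPH fluorescence slope more negative than the mean of all samples by about 3 SD, 99.7% confidence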;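 note: fluorescence intensity change per second fitted from 20 to 320 s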). The conditions noted are these: Recombinant KvBeta, NADPH fluorescence decrease slope, 10 min; at 10 µM; stronger effect = lower value.
For assay [6], the target named is Muscarinic acetylcholine receptor M4 (Homo sapiens) (UniProt P08173). As to the kind of experiment: compounds altering M4/GIRK thallium flux, either direction, primary screen, M4 allosteric agonist project, cell-based, HEK293 M4/GIRK, BTC-AM (AID 625).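 Note: thallium influx through GIRK channels coupled to M4 in HEK293 cells with BTC-AM dye.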 The conditions noted are these: at 10 µM, actives lie on both sides. The method, boiled down:
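Material – HEK293 cells with M4 receptor and GIRK channels · Buffer or medium – pH 7.3 thallium assay buffer · Doses – one dose, 10 µM final · Timing – cells overnight at 37 °C, BTC-AM loading 1 h, reads 2 min total · Measured by – kinetic fluorescence with BTC-AM dye · Controls – carbachol and DMSO controls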

A short description of assay [7]: inhibitors of Sendai virus-induced IRF3 signaling, primary screen, TLR/RLR signaling modifier project, cell-based, Sendai virus stimulus, luciferase, 10K MLSCN set (AID 602276;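 active = inhibition at or above 50% at 10 µM; inactive = inhibition below 50%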;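 note: firefly luciferase from ISG56 promoter only with Renilla not read in this screen; 0% = Sendai virus plus DMSO and 100% = medium plus DMSO without virus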). To be noted: HEK293 RL24 IRF3 luciferase reporter, at 10 µM, stronger effect = higher value. A general note: In a reporter assay the amount or activity of a reporter protein is the signal.
The nature of assay [8]: inhibitors of poly I:C-induced TLR3 signaling, primary screen, cell-based, poly I:C stimulus, luciferase, 10K MLSCN set (AID 602277;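 active = inhibition of the reporter signal at or above 50%; inactive = inhibition below 50%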). To be noted: HEK293-TLR3 RL24 IRF3 luciferase reporter, at 10 µM, stronger effect = higher value.

Sequence of Voltage-gated potassium channel subunit beta-2 (Rattus norvegicus) (P62483 whole entry, looked up): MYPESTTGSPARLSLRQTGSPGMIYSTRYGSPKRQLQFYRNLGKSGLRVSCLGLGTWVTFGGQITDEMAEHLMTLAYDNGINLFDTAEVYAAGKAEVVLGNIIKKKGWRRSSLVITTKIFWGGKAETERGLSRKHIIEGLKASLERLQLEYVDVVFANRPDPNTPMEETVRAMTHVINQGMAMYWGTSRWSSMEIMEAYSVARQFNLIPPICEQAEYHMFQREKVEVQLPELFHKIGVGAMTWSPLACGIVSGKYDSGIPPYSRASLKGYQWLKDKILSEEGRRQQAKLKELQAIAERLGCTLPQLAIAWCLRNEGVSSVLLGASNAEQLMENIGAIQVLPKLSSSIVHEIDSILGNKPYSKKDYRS
Sequence of Muscarinic acetylcholine receptor M4 (Homo sapiens) (P08173 whole entry, looked up): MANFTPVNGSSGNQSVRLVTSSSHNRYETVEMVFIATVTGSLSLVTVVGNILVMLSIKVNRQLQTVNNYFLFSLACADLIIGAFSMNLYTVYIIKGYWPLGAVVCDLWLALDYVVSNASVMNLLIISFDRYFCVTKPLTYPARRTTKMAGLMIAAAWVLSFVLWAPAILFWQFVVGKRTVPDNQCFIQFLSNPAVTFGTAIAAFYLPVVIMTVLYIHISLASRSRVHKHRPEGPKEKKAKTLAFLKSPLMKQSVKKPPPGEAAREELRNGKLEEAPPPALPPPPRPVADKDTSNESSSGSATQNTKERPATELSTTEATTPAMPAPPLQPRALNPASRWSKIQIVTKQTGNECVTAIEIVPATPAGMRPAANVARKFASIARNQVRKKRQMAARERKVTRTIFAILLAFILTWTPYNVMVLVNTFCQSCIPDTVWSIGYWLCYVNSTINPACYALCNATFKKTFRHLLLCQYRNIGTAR

Turning to `CCOC(=O)C1CCCN(C(=O)CNS(=O)(=O)c2ccc(Br)s2)C1` (centres undefined), the cell count in assay [1] was 232. Moreover, the inhibition was 3.3% (inactive) in assay [1], -33.6% (inactive) in assay [3], 11.6% (inactive) in assay [7] and 8.54% (inactive) in assay [8]. The inhibition of aggregation in assay [2] was -8.6% (inactive). The nuclei count in assay [2] worked out at 108%; in assay [3] it was 113%. For the same molecule, the fluorescence slope in assay [4] was -0.437 (inactive); in assay [6], 0.00599 (inactive). Moreover, the NADPH fluorescence slope in assay [5] was -5.6e-05 (inactive).

As for `COCCN1CN(S(=O)(=O)c2ccccc2)c2nc3ccccc3nc21`, in assay [1], the cell count was found to be 307. Besides, the inhibition in assay [1] is 8.3% (inactive); in assay [3], -47.3% (inactive); in assay [7], 13.6% (inactive); in assay [8], 17.4% (inactive). The inhibition of aggregation in assay [2] is -0.3% (inactive). Also, the results for the nuclei count in assay [2] and in assay [3] were 94.4% and 160%, respectively. Besides, the figures for the fluorescence slope in assay [4] and in assay [6] were -0.54 (inactive) and 0.00322 (inactive), respectively. Besides, the NADPH fluorescence slope in assay [5] was -0.000125 (inactive).

For `Cn1c(=O)c2c(ncn2CC(O)CNc2ccc(Cl)cc2)n(C)c1=O` (centres undefined), the cell count in assay [1] stood at 629. Also, the inhibition in assay [1] was -6.3% (inactive); in assay [3], -104% (inactive); in assay [7] it was 3.66% (inactive); in assay [8], 2.85% (inactive). Also, the inhibition of aggregation in assay [2] is -15.7% (inactive). For the same molecule, the nuclei count in assay [2] worked out at 100%; in assay [3], 110%. For the same molecule, the fluorescence slope in assay [4] was -0.447 (inactive); in assay [6], 0.00475 (inactive). Further, the NADPH fluorescence slope in assay [5] was 3.3e-05 (inactive).

Regarding `COc1ccccc1N1CCN(C(=O)CSc2nc(-c3ccccc3)cc(=O)[nH]2)CC1`, the cell count in assay [1] was 284. Also, the inhibition was -10.5% (inactive) in assay [1], -30.1% (inactive) in assay [3], -1.48% (inactive) in assay [7] and 6.29% (inactive) in assay [8]. In addition, in assay [2], the inhibition of aggregation was -9.2% (inactive). Moreover, the values for the nuclei count in assay [2] and in assay [3] were 114% and 124%, respectively. For the same molecule, the fluorescence slope in assay [4] is -0.509 (inactive); in assay [6] it was 0.00621 (inactive). The NADPH fluorescence slope in assay [5] was 9.3e-06 (inactive).

Take `COC(=O)c1[nH]c(C)c(/C(O)=C2\C(=O)C(=O)N(CCN(C)C)C2c2ccccc2OC)c1C` (centres undefined): the cell count in assay [1] was found to be 472. The inhibition in assay [1] was -8% (inactive); in assay [3], -33.4% (inactive); in assay [7], -8.53% (inactive); in assay [8], 2.66% (inactive). Further, in assay [2], the inhibition of aggregation is 10.7% (inactive). For the same molecule, the nuclei count in assay [2] amounted to 106%; in assay [3] it was 103%. Further, the fluorescence slope was -0.326 (inactive) in assay [4] and 0.00598 (inactive) in assay [6]. Moreover, the NADPH fluorescence slope in assay [5] is -1.8e-05 (inactive).

As for `COc1ccc(CNC(=O)c2cc(-c3ccc(OC)c(OC)c3)on2)cc1`, in assay [1], the cell count was determined as 383. Further, the inhibition was -7.2% (inactive) in assay [1], 21.5% (inactive) in assay [3], 15.2% (inactive) in assay [7] and -6.13% (inactive) in assay [8]. For the same molecule, the inhibition of aggregation in assay [2] is 2% (inactive). Besides, the nuclei count in assay [2] was found to be 104%; in assay [3], 110%. Besides, the results for the fluorescence slope in assay [4] and in assay [6] were -0.206 (inactive) and 0.00919 (inactive), respectively. Moreover, the NADPH fluorescence slope in assay [5] was -1.8e-05 (inactive).

For the molecule `Cc1ccc(-c2c3c(=O)n(C)c(=O)n(C)c3cn2CCCN2CCOCC2)cc1`, the cell count in assay [1] is 761. For the same molecule, the inhibition in assay [1] was 4.5% (inactive); in assay [3] it was -32% (inactive); in assay [7] it was 10.9% (inactive); in assay [8], 18.9% (inactive). For the same molecule, in assay [2], the inhibition of aggregation is 1.2% (inactive). Further, the nuclei count is 92.9% in assay [2] and 116% in assay [3]. The fluorescence slope is -0.414 (inactive) in assay [4] and 0.00744 (inactive) in assay [6]. Moreover, the NADPH fluorescence slope in assay [5] was 2.2e-05 (inactive).

For `O=C(O)C1CC(=O)N(c2ccc(Br)cc2)C1` (centres undefined), in assay [1], the cell count amounted to 375. Besides, the inhibition in assay [1] was 0.4% (inactive); in assay [3], -49.6% (inactive); in assay [7] it was 2.88% (inactive); in assay [8] it was 10% (inactive). Moreover, the inhibition of aggregation in assay [2] is -10.6% (inactive). Besides, the nuclei count in assay [2] was 107%; in assay [3], 117%. Moreover, the results for the fluorescence slope in assay [4] and in assay [6] were -0.506 (inactive) and 0.00384 (inactive), respectively. For the same molecule, in assay [5], the NADPH fluorescence slope was -0.000215 (inactive).

For the molecule `O=S(=O)(c1ccc(OCC(O)CN2CCN(c3ccccc3)CC2)cc1)N1CCOCC1` (centres undefined), the cell count in assay [1] is 603. The inhibition in assay [1] was -34.9% (inactive); in assay [3], -19.7% (inactive); in assay [7], 13.5% (inactive); in assay [8], -5.1% (inactive). The inhibition of aggregation in assay [2] is -19.9% (inactive). Moreover, the nuclei count is 104% in assay [2] and 108% in assay [3]. For the same molecule, the fluorescence slope in assay [4] is -0.214 (inactive); in assay [6], 0.00626 (inactive). Moreover, the NADPH fluorescence slope in assay [5] was -1.7e-05 (inactive).

On to `CCN(CC)C(=O)CSc1nc2ccc(NC(=O)CSc3nccn3C)cc2s1`, for which, in assay [1], the cell count was determined as 729. In addition, the inhibition in assay [1] is -2.4% (inactive); in assay [3] it was 19.3% (inactive); in assay [7], -9.79% (inactive); in assay [8] it was -19.1% (inactive). Besides, the inhibition of aggregation in assay [2] was -36.9% (inactive). For the same molecule, the results for the nuclei count in assay [2] and in assay [3] were 116% and 94.3%, respectively. The fluorescence slope in assay [4] was -0.577 (inactive); in assay [6] it was 0.00661 (inactive). Besides, in assay [5], the NADPH fluorescence slope is -1.3e-05 (inactive).

Turning to `COc1cc(-c2nc(-c3cccc(C(F)(F)F)c3)no2)cc(OC)c1OC`, the cell count in assay [1] was found to be 413. The inhibition was 5.3% (inactive) in assay [1], -78.2% (inactive) in assay [3], 3.75% (inactive) in assay [7] and -10.8% (inactive) in assay [8]. Besides, the inhibition of aggregation in assay [2] was 3.5% (inactive). The nuclei count in assay [2] amounted to 102%; in assay [3], 109%. Moreover, the figures for the fluorescence slope in assay [4] and in assay [6] were -0.554 (inactive) and 0.00715 (inactive), respectively. For the same molecule, the NADPH fluorescence slope in assay [5] was -5.5e-05 (inactive).

As for `CCOC(=O)N1CCC(NC(=O)c2ccc(OC)c(CN3CC(=O)N4CCCC4C3=O)c2)CC1` (centres undefined), the cell count in assay [1] came to 532. Further, the inhibition in assay [1] was -18.9% (inactive); in assay [3] it was -71.7% (inactive); in assay [7], 13.2% (inactive); in assay [8], 24.9% (inactive). Besides, in assay [2], the inhibition of aggregation is 2.9% (inactive). Also, the nuclei count in assay [2] was 98%; in assay [3], 94.9%. Besides, the figures for the fluorescence slope in assay [4] and in assay [6] were -0.447 (inactive) and 0.00582 (inactive), respectively. In addition, in assay [5], the NADPH fluorescence slope was -4.9e-05 (inactive).

As for `Cc1ccc(S(=O)(=O)N2CCCC2C(=O)OCc2ccco2)cc1` (centres undefined), the cell count in assay [1] is 411. Moreover, the inhibition is -8.4% (inactive) in assay [1], -0.1% (inactive) in assay [3], -9.42% (inactive) in assay [7] and -8.59% (inactive) in assay [8]. Moreover, in assay [2], the inhibition of aggregation was -7.8% (inactive). Besides, the results for the nuclei count in assay [2] and in assay [3] were 99% and 102%, respectively. Also, the values for the fluorescence slope in assay [4] and in assay [6] were -0.499 (inactive) and 0.005 (inactive), respectively. Moreover, the NADPH fluorescence slope in assay [5] is -4e-05 (inactive).

Consider `CCC(Oc1ccc2ccccc2c1)C(=O)O` (centres undefined), for which the cell count in assay [1] is 666. In addition, the inhibition in assay [1] was -4% (inactive); in assay [3], -39.6% (inactive); in assay [7] it was -9.77% (inactive); in assay [8] it was -32.2% (inactive). Further, in assay [2], the inhibition of aggregation is -46.2% (inactive). In addition, the nuclei count in assay [2] amounted to 129%; in assay [3], 137%. For the same molecule, the fluorescence slope is -0.489 (inactive) in assay [4] and 0.00595 (inactive) in assay [6]. In addition, in assay [5], the NADPH fluorescence slope was 6e-05 (inactive).

Broadly, the inhibition is the relative decrease from the control value, in per cent.
